For data set [1], the system named is Hepatitis C virus. Briefly: Inhibition of hepatitis C virus replication in Huh7-K2040 cells in presence of delipidated fetal calf serum assessed viral RNA level at 0.1 mM by RT-PCR relative to control. In kind it is functional. Put shortly: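 Huh7-K2040 cells seeded at 4 × 10^5 per 60-mm dish. On day 2 switched to 10% FCS or delipidated FCS with 0.1 mM BSA-conjugated fatty acids for 72 h. HCV RNA measured by real-time RT-PCR in triplicate, normalized to 36B4 by comparative CT, relative to untreated FCS control. Mean ± SD, three independent experiments.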

In data set [2] the test system is Hepatitis C virus. Briefly: Inhibition of hepatitis C virus replication in Huh7-K2040 cells in presence of fetal calf serum assessed viral RNA level at 0.1 mM by RT-PCR relative to control. In kind it is functional. Put shortly: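 Huh7-K2040 cells (subgenomic genotype 1b replicon) were seeded at 4 × 10^5 per 60-mm dish. From day 2 they were cultured in 10% FCS with 0.1 mM BSA-conjugated fatty acid for 72 h. HCV RNA was measured by real-time PCR with 36B4 as invariant control (comparative CT), relative to untreated FCS cells; mean ± SD, three independent experiments.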

Data set [3] deals with Hepatitis C virus. Briefly: Increase in hepatitis C virus replication in Huh7-K2040 cells in presence of delipidated fetal calf serum medium at 0.3 uM by RT-PCR relative to control. In kind it is functional, organism-based. Conditions: Hepacivirus hominis. The gist of the method: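 Replicon-bearing Huh7 cells (genotype 1b subgenomic HCV replicon), 4 × 10^5 cells per 60-mm dish on day 0. On day 2 they were switched to medium with 10% delipidated FCS plus 0.3 μM lipid-soluble vitamin/lipid. Harvested after 72 h. HCV RNA was measured by qRT-PCR, normalized to 36B4 by comparative CT, relative to FCS-cultured controls; mean ± SD of three independent experiments.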

In data set [4] the test system is Hepatitis C virus. The data set can be described thus: Inhibition of hepatitis C virus replication in Huh7-K2040 cells in presence of delipidated fetal calf serum medium assessed as increase of malondialdehyde at 0.1 mM relative to control. It counts as functional, Hepacivirus hominis. The gist of the method: (§1)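 Huh7 or Huh7-K2040 cells seeded 7 × 10^5 per 60-mm dish. On day 1 switched to 10% FCS or 10% delipidated FCS, with or without 0.1 mM BSA-conjugated arachidonate and 0.3 μM vitamin E, for 16 h. MDA measured by TBARS kit at 532 nm in homogenates of cells pooled from two dishes, normalized to cellular protein. Mean ± SD, three independent experiments.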

Data set [5] deals with Hepatitis C virus. Briefly: Inhibition of hepatitis C virus replication in Huh7-K2040 cells in presence of fetal calf serum medium by RT-PCR. In kind it is functional, organism-based, Hepacivirus hominis. Put shortly: (§2)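 Huh7-K2040 replicon cells (4 × 10^5 per 60-mm dish) switched on day 2 to 10% FCS or 10% delipidated FCS with graded BSA-conjugated arachidonate for 72 h. HCV RNA measured by real-time RT-PCR against 36B4 by comparative CT, relative to cells without arachidonate in the same serum. IC50 read from dose–response. Mean ± SD, three independent experiments.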

Data set [6] relates to Hepatitis C virus. Briefly: Inhibition of hepatitis C virus replication in Huh7-K2040 cells in presence of delipidated fetal calf serum medium assessed as reduction in viral RNA level at 0.1 mM after 72 hrs relative to control. More on the design: scale not given: the % may be the effect or the level left. It counts as functional, Hepacivirus hominis. The gist of the method: (§3)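 Time course in Huh7-K2040 cells (7 × 10^5 per 60-mm dish) given 10% delipidated FCS plus 0.1 mM BSA-conjugated arachidonate from day 1. HCV RNA measured by TaqMan real-time RT-PCR, normalized to 36B4 by comparative CT, relative to cells at time 0. Data from a representative experiment.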

Data set [7] can be described thus: Cytotoxicity against human Huh7-K2040 cells in delipidated fetal calf serum medium. In kind it is cell-based. As to conditions: huh-7. The gist of the method:
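Huh7-K2040 replicon cells (7 × 10^5 per 60-mm dish) moved on day 1 to medium with 10% delipidated FCS and 0.1 mM BSA-conjugated arachidonate, or to 10% FCS medium. Cells harvested at set times. Growth followed as total cellular protein by BCA, relative to protein at time 0. Data from a representative experiment.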

The test system of data set [8] is Hepatitis C virus. The data set can be described thus: Inhibition of hepatitis C virus replication in Huh7-K2040 cells in presence of delipidated fetal calf serum medium assessed as increase of malondialdehyde at 0.1 mM after 48 hrs. It counts as functional, organism-based. Conditions: Hepacivirus hominis. Put shortly: (§4)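 Huh7-K2040 cells (7 × 10^5 per 60-mm dish) switched on day 1 to 10% delipidated FCS with 0.1 mM BSA-conjugated arachidonate and harvested over a time course up to 72 h. MDA measured by TBARS assay at 532 nm, normalized to protein, relative to cells at time 0. Data from a representative experiment.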

Data set [9] deals with Hepatitis C virus. The data set can be described thus: Inhibition of hepatitis C virus replication in Huh7-K2040 cells in presence of delipidated fetal calf serum medium by RT-PCR. In kind it is functional, organism-based, Hepacivirus hominis. The gist of the method: as §2
For data set [10], the system named is Hepatitis C virus. Briefly: Reversal of inhibition of hepatitis C virus replication in Huh7-K2040 cells in presence of delipidated fetal calf serum medium assessed as malondialdehyde level at 0.1 mM in presence of vitamin E. In kind it is functional, organism-based. Conditions: Hepacivirus hominis. The gist of the method:
as §1

Data set [11] concerns Hepatitis C virus. Briefly: Inhibition of hepatitis C virus replication in Huh7-K2040 cells in presence of delipidated fetal calf serum medium assessed as reduction in viral RNA level at 0.1 mM after 12 hrs relative to control. It counts as functional, Hepacivirus hominis. On the set-up: scale not given: the % may be the effect or the level left. The gist of the method:
as §3

For data set [12], the system named is Hepatitis C virus. The data set can be described thus: Inhibition of hepatitis C virus replication in Huh7-K2040 cells in presence of delipidated fetal calf serum medium assessed as decrease of malonaldehyde at 0.1 mM after 72 hrs relative to control. More on the design: scale not given: the % may be the effect or the level left.
For data set [13], the system named is Hepatitis C virus. Briefly: Inhibition of hepatitis C virus replication in Huh7-K2040 in presence of delipidated fetal calf serum medium assessed as increase of malondialdehyde at 0.1 mM after 12 to 24 hrs. It counts as functional, organism-based. As to conditions: Hepacivirus hominis. The gist of the method:
as §4

In data set [14] the test system is Hepatitis C virus. Briefly: Inhibition of hepatitis C virus replication in Huh7-K2040 cells in presence of fetal calf serum medium assessed as increase of malondialdehyde at 0.1 mM relative to control. It counts as functional, Hepacivirus hominis. Put shortly:
as §1

Data set [15] deals with Hepatitis C virus. Briefly: Increase of hepatitis C virus replication in Huh7-K2040 cells in delipidated fetal calf serum medium assessed as increase in […] at 40 nM in presence of arachidonate by RT-PCR relative to control. Conditions: Hepacivirus hominis. In kind it is functional, organism-based. The gist of the method: (§5)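 Huh7 cells carrying a genotype 1b subgenomic replicon were seeded on day 0. On day 2 they were moved to medium with 10% delipidated FCS, with or without 0.1 mM BSA-conjugated arachidonate, and given graded vitamin E. After 72 h HCV RNA was quantified by real-time PCR against 36B4 (comparative CT), relative to untreated controls kept in 10% FCS; three independent experiments.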

Data set [16] deals with Hepatitis C virus. The data set can be described thus: Increase of hepatitis C virus replication in Huh7-K2040 cells in fetal calf serum medium in absence of arachidonate by RT-PCR relative to control. It counts as functional, organism-based. As to conditions: Hepacivirus hominis.
Data set [17] concerns Hepatitis C virus. The data set can be described thus: Increase of hepatitis C virus replication in Huh7-K2040 cells in delipidated fetal calf serum medium in presence of arachidonate by RT-PCR relative to control. It counts as functional, organism-based. Conditions: Hepacivirus hominis. The gist of the method:
as §5

In data set [18] the test system is Hepatitis C virus. Briefly: Restoration of hepatitis C virus replication in Huh7-K2040 cells in presence of delipidated fetal calf serum medium in absence of arachidonate by RT-PCR relative to control. It counts as functional, organism-based. As to conditions: Hepacivirus hominis. The gist of the method:
as §5

The subject of data set [19] is Hepatitis C virus. The data set can be described thus: Restoration of hepatitis C virus replication in Huh7-K2040 cells in delipidated fetal calf serum medium assessed as increase in […] 40 nM in absence of arachidonate by RT-PCR relative to control. In kind it is functional, organism-based. Conditions: Hepacivirus hominis. Put shortly: as §5
For data set [20], the system named is Hepatitis C virus. The data set can be described thus: Increase of hepatitis C virus replication in Huh7-K2040 cells in fetal calf serum medium in presence of arachidonate by RT-PCR relative to control. In kind it is functional, organism-based. As to conditions: Hepacivirus hominis. The gist of the method:
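Replicon Huh7-K2040 cells were seeded at 4 × 10^5 per 60-mm dish. On day 2 they went into 10% FCS or 10% delipidated FCS with 0.1 mM BSA-conjugated arachidonate, ± 0.3 μM vitamin E. Cells were harvested 72 h later. HCV RNA was determined by qRT-PCR (36B4 reference, comparative CT), relative to FCS controls.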

Activity calls are given as the source filed them. No cut-off for these calls is given here. A value given as a limit tells only on which side of the number the result lay.

Here are results for 7 molecules from ChEMBL document CHEMBL1147080, “Inhibition of hepatitis C virus replication by peroxidation of arachidonate and restoration by vitamin E” (Proc Natl Acad Sci U S A, 2007).

Regarding `CCCCCCCC/C=C\CCCCCCCC(=O)O`, the result in data set [1] (Hepacivirus hominis), in data set [2] (Hepacivirus hominis) and in data set [3] was inactive.

On to `COC1=C(OC)C(=O)C(C/C=C(\C)CC/C=C(\C)CC/C=C(\C)CCC=C(C)C)=C(C)C1=O`, for which, in data set [3], the result was Active.

As for `O=C1O[C@H]([C@@H](O)CO)C(O)=C1O`, the result in data set [3] was inactive.

The IC50 is the concentration that inhibits the measured activity by half. With `CCCCC/C=C\C/C=C\C/C=C\C/C=C\CCCC(=O)O` [ARACHIDONIC ACID], the Activity in data set [4] is listed as 48; in data set [6] it was greater than 90%; in [7], “Non-toxic”; in [1], 95%; in data set [2], 50%; in data set [11], 40%. Further, the Activity is reported as greater than 90% in data set [12] and 8 in data set [14]. For the same molecule, the IC50 was 60 µM in data set [5] and 10 µM in data set [9]. In addition, the result in data set [8] was inactive. The result in [10] and in data set [13] was Active.

For the molecule `CCCCC/C=C\C/C=C\CCCCCCCC(=O)O` [LINOLEIC ACID], in data set [2], the Activity stood at 50%.

Take `CC/C=C\C/C=C\C/C=C\CCCCCCCC(=O)O` [LINOLENIC ACID]: in data set [2], the Activity worked out at 50%.

Regarding VITAMIN E, the result in data set [15], in data set [18], in [19] and in [3] was Active. Besides, the outcome in [16] and in data set [20] was inactive. Besides, in data set [17], the Activity is 190%.
